According to ChEMBL document CHEMBL2346591, “Oxadiazole-isopropylamides as potent and noncovalent proteasome inhibitors” (J Med Chem, 2013):
Activity calls are given as the source filed them. The calls are words filed in the database; no cut-off is given here.

Experiments:
[1] = Inhibition of chymotrypsin-like activity of rabbit 20s proteasome beta5 subunit using Suc-Leu-Leu-Val-Tyr-AMC as substrate after 1 hr by fluorescence assay; design: species or system Oryctolagus cuniculus
Oryctolagus cuniculus [2] = organism: Oryctolagus cuniculus; assay: Inhibition of chymotrypsin-like activity of rabbit 20s proteasome beta5 subunit using Suc-Leu-Leu-Val-Tyr-AMC as substrate at 10 uM after 1 hr by fluorescence assay
In short: (§1)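 Purified rabbit 20S proteasome at 1 nM, with or without compound, incubated 1 h at 37 °C in 50 mM Tris-HCl pH 7.6 with fluorogenic AMC peptide: 20 µM […] (CT-L), Bz-Val-Gly-Arg-AMC (T-L) or Z-Leu-Leu-Glu-AMC (PGPH-L).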

MDA-MB-468 = assay: Cytotoxicity against human MDA-MB-468 cells assessed as decrease in cell survival after 120 hrs by MTT assay; format: functional, cell-based
In short: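 MDA-MB-468 cells (DMEM, 10% FBS, penicillin/streptomycin, 37 °C, 5% CO2) attached overnight, then exposed 120 h to varying inhibitor concentrations; medium replaced with complete medium containing 1 mg/ml MTT for 3 h at 37 °C, DMSO solubilisation, absorbance at 540 nm. IC50 from a four-parameter curve fit of % inhibition versus concentration.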

[3] = molecular target: T1, Proteasome Macropain subunit MB1 (Homo sapiens) (UniProt P28074); assay: (§2) Inhibition of chymotrypsin-like activity of proteasome beta5 subunit in human MDA-MB-468 cells using Suc-Leu-Leu-Val-Tyr-AMC as substrate after 2 hrs by fluorescence assay; format: cell-based
T1 sequence (whole entry): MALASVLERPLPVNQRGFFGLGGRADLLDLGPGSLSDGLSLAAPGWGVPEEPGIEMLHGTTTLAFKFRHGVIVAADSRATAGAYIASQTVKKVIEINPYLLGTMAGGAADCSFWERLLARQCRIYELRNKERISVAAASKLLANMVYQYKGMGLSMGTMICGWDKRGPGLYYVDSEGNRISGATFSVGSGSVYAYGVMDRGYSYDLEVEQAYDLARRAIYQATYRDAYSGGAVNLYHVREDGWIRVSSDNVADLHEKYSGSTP

[4] = molecular target: T2, Proteasome Macropain subunit MB1 (Homo sapiens, UniProt P28074); assay: as §2; format: cell-based
T2 sequence (P28074 whole entry): T1 sequence (whole entry)

[5] = Inhibition of postglutamyl-peptide-hydrolysis-like activity of rabbit 20s proteasome beta1 subunit using benzyloxycarbonyl Z-Leu-Leu-Glu-AMC as substrate after 1 hr by fluorescence assay; design: species or system Oryctolagus cuniculus; in short: as §1
[6] = Inhibition of trypsin-like activity of rabbit 20s proteasome beta2 subunit using Bz-Val-Gly-Arg-AMC as substrate after 1 hr by fluorescence assay; design: species or system Oryctolagus cuniculus; in short: as §1
Oryctolagus cuniculus [7] = organism: Oryctolagus cuniculus; assay: Reversible inhibition of chymotrypsin-like activity of rabbit 20s proteasome beta5 subunit assessed as residual activity at 10 uM after 2 hrs by dialysis method relative to control
Oryctolagus cuniculus [8] = organism: Oryctolagus cuniculus; assay: Reversible inhibition of chymotrypsin-like activity of rabbit 20s proteasome beta5 subunit assessed as residual activity at 10 uM after 20 mins by dialysis method relative to control
Oryctolagus cuniculus [9] = organism: Oryctolagus cuniculus; assay: Covalent binding affinity to rabbit 20s proteasome beta5 subunit assessed as modification of TTTLAFK peptide after 30 mins by LC-MS/MS analysis
In short: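 Purified rabbit 20S proteasome (1 nM) incubated with inhibitor in 50 mM Tris-HCl pH 7.6 for 30 min at room temperature; acetonitrile added, then trypsin (enzyme:substrate 1:50) digestion for 4 h at 37 °C; peptides concentrated, C18 tip-extracted, then LC/MS-MS checking the N-terminal Thr-1 TTTLAFK peptide for modification versus vehicle (DMSO).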

Oryctolagus cuniculus [10] = organism: Oryctolagus cuniculus; assay: Reversible inhibition of chymotrypsin-like activity of rabbit 20s proteasome beta5 subunit at 2.5 uM after 18 hrs by dialysis method

| SMILES | IC50 [1] [nM] | other results |
| --- | --- | --- |
| Cc1ccc(OCC(=O)N(Cc2nc(-c3ccc(Cl)cc3)no2)C(C)C)cc1 | 450 |  |
| CC(C)N(Cc1nc(-c2cccnc2)no1)C(=O)COc1ccc(C2CCCCC2)cc1 | 1360 |  |
| CC(C)N(Cc1nc(-c2ccccc2)no1)C(=O)COc1ccccc1 | 6200 |  |
| CC(C)N(Cc1nc(-c2cccnc2)no1)C(=O)COc1ccccc1 | 2710 |  |
| CC(C)N(Cc1nc(-c2ccccc2)no1)C(=O)CCc1ccc(C(F)(F)F)cc1 | 53500 |  |
| CCCc1ccc(OCC(=O)N(Cc2nc(-c3ncccn3)no2)C(C)C)cc1 | 1270 |  |
| CCN(Cc1nc(-c2ccc(C)cc2)no1)C(=O)COc1ccc(C)cc1 | 6040 |  |
| Cc1cccc(OCC(=O)N(Cc2nc(-c3ccccc3)no2)C(C)C)c1 |  | inhibition (Oryctolagus cuniculus [2]): inactive |
| CC(C)N(Cc1nc(-c2ccccc2)no1)C(=O)COc1ccc(-c2ccccc2)cc1 |  | inhibition (Oryctolagus cuniculus [2]): inactive |
| CC(C)N(Cc1nc(-c2ccc(C(F)(F)F)cc2)no1)C(=O)COc1ccc(C(F)(F)F)cc1 | 2530 |  |
| CC(C)N(Cc1nc(-c2ccc(Cl)cc2)no1)C(=O)COc1ccc(C(F)(F)F)cc1 | 940 |  |
| Cc1ccc(OCC(=O)N(Cc2nc(-c3ccc(C)cc3)no2)C(C)C)cc1 | 600 | Activity (MDA-MB-468): Active; inhibition [3]: Dose-dependent effect; IC50 [4]: 3500 nM; IC50 [5]: > 100000 nM; IC50 [6]: > 100000 nM; Activity (Oryctolagus cuniculus [7]): 100%; Activity (Oryctolagus cuniculus [8]): > 70%; Activity (Oryctolagus cuniculus [9]): inactive |
| CC(C)N(Cc1nc(-c2ccccc2)no1)C(=O)COc1ccc(Cl)cc1 | 510 |  |
| Cc1ccc(OCC(=O)N(C)Cc2nc(-c3ccc(C)cc3)no2)cc1 | 29900 |  |
| CCCCCCc1ccc(OCC(=O)N(Cc2nc(-c3cccnc3)no2)C(C)C)cc1 | 430 |  |
| Cc1ccc(OCC(=O)N(Cc2nc(-c3ccc(C)cc3)no2)C(C)(C)C)cc1 |  | inhibition (Oryctolagus cuniculus [2]): inactive |
| Cc1ccc(OCC(=O)N(Cc2nc(-c3ccc(C)cc3)no2)CC(C)C)cc1 | 2370 |  |
| CC(C)N(Cc1nc(-c2ccccc2)no1)C(=O)COc1ccc(O)cc1 | 10100 |  |
| CC(=O)N[C@@H](CSC(=O)[C@]1([C@@H](O)C(C)C)NC(=O)[C@H](C)[C@@H]1O)C(=O)O |  | inhibition (Oryctolagus cuniculus [10]): inactive; Activity (Oryctolagus cuniculus [9]): Active |

| SMILES | IC50 [1] [nM] | other results |
| --- | --- | --- |
| CC(C)N(Cc1nc(-c2ccc(C(F)(F)F)cc2)no1)C(=O)COc1ccc(Cl)cc1 | 1410 |  |
| Cc1ccc(OCC(=O)NCc2nc(-c3ccc(C)cc3)no2)cc1 |  | inhibition (Oryctolagus cuniculus [2]): inactive |
| CC(C)c1ccc(OCC(=O)N(Cc2nc(-c3cccnc3)no2)C(C)C)cc1 | 440 |  |
| Cc1ccc(OCC(=O)N(CCc2nc(-c3ccccc3)no2)C(C)C)cc1 |  | inhibition (Oryctolagus cuniculus [2]): inactive |
| CC(C)N(Cc1nc(-c2ccccc2)no1)C(=O)COc1ccc2cc(Br)ccc2c1 |  | inhibition (Oryctolagus cuniculus [2]): inactive |
| CCCCCc1ccc(OCC(=O)N(Cc2nc(-c3cccnc3)no2)C(C)C)cc1 | 120 |  |
| CC(C)N(Cc1nc(-c2ccccc2)no1)C(=O)COc1ccc(C(=O)O)cc1 |  | inhibition (Oryctolagus cuniculus [2]): inactive |
| Cc1ccc(CNC(=O)N(Cc2nc(-c3ccccc3)no2)C(C)C)cc1 |  | inhibition (Oryctolagus cuniculus [2]): inactive |
| CCCc1ccc(OCC(=O)N(Cc2nc(-c3ccc(C)cc3)no2)C(C)C)cc1 | 273 |  |
| CC(C)N(Cc1nc(-c2ccc(Cl)cc2)no1)C(=O)COc1ccc(Cl)cc1 | 1070 |  |
| Cc1ccc(OCC(=O)N(Cc2nc(-c3ccccc3)no2)C(C)C)cc1 | 310 |  |
| CC(C)N(Cc1nc(-c2cccnc2)no1)C(=O)COc1ccc(O)cc1 | 980 |  |
| CC(C)N(Cc1nc(-c2cccnc2)no1)C(=O)COc1ccc(F)cc1 | 1930 |  |
| CC(C)N(Cc1nc(-c2ccccc2)no1)C(=O)COc1ccc(F)cc1 | 10100 |  |
| Cc1ccc(OCC(=O)N(Cc2nc(-c3ccc(C(F)(F)F)cc3)no2)C(C)C)cc1 | 970 |  |
| Cc1ccc(OCC(=O)N(Cc2nc(-c3ccncc3)no2)C(C)C)cc1 | 370 |  |
| Cc1ccc(OCC(=O)N(Cc2nc(-c3ccccc3)no2)C(C)C)cn1 | 4000 |  |
| CCCc1ccc(OCC(=O)N(Cc2nc(-c3cccnc3)no2)C(C)C)cc1 | 27 | Activity (MDA-MB-468): Active; IC50 [5]: > 100000 nM; IC50 [6]: > 100000 nM |
| Cc1ccc(-c2noc(CN(C(=O)COc3ccc(Cl)cc3)C(C)C)n2)cc1 | 1120 |  |

| SMILES | IC50 [1] [nM] | other results |
| --- | --- | --- |
| CC(C)Cc1ccc(OCC(=O)N(Cc2nc(-c3cccnc3)no2)C(C)C)cc1 | 140 |  |
| CCc1ccc(OCC(=O)N(Cc2nc(-c3cccnc3)no2)C(C)C)cc1 | 99 |  |
| Cc1ccc(-c2noc(CN(C(=O)COc3ccc(C(F)(F)F)cc3)C(C)C)n2)cc1 | 1080 |  |
| Cc1ccc(NCC(=O)N(Cc2nc(-c3ccccc3)no2)C(C)C)cc1 | 5670 |  |
| CC(C)N(Cc1nc(-c2cccnc2)no1)C(=O)COc1ccc(C(C)(C)C)cc1 | 46500 |  |
| CCc1ccc(OCC(=O)N(Cc2nc(-c3ccccc3)no2)C(C)C)cc1 | 260 |  |
| Cc1ccc(OCC(=O)N(Cc2nc(-c3cccnc3)no2)C(C)C)cc1 | 220 |  |
| CC(C)N(Cc1nc(-c2cccnc2)no1)C(=O)c1cc2ccccc2o1 | 379 |  |
| CCCc1ccc(OCC(=O)N(Cc2nc(-c3cnccn3)no2)C(C)C)cc1 | 105 |  |
| Cc1ccccc1OCC(=O)N(Cc1nc(-c2ccccc2)no1)C(C)C |  | inhibition (Oryctolagus cuniculus [2]): inactive |
| CC(C)N(Cc1nc(-c2ccccc2)no1)C(=O)COc1ccc(C(F)(F)F)cc1 | 430 |  |
| CC(C)N(Cc1nc(-c2ccccc2)no1)C(=O)COc1ccc(C(=O)OC(C)(C)C)cc1 |  | inhibition (Oryctolagus cuniculus [2]): inactive |
| Cc1ccc(OCC(=O)N(Cc2nc(-c3ccccn3)no2)C(C)C)cc1 | 3750 |  |
| CC(C)N(Cc1nc(-c2cccnc2)no1)C(=O)COc1ccc(Cl)cc1 | 140 |  |
| CCCCc1ccc(OCC(=O)N(Cc2nc(-c3cnccn3)no2)C(C)C)cc1 | 107 |  |
| Cc1ccc(-c2noc(CN(C(=O)COc3ccccc3)C(C)C)n2)cc1 | 8500 |  |
| CCCCc1ccc(OCC(=O)N(Cc2nc(-c3cccnc3)no2)C(C)C)cc1 | 39 |  |
| CC(C)N(Cc1nc(-c2ccc(C(F)(F)F)cc2)no1)C(=O)COc1ccccc1 | 11200 |  |
| Cc1ccc(OCC(=O)N(Cc2nc(-c3ccc(C)cc3)no2)C2CC2)cc1 |  | inhibition (Oryctolagus cuniculus [2]): inactive |
